OX1R antag-1 = human HCRTR1 antagonism; O43613; CHO/OX1R cells, Fluo-8 calcium fluorescence, orexin A; inhibition, % at 5 µM; hit rate 0.43% among 330,000;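 active = inhibition above its plate's threshold, mean inhibition of all tested compounds on the plate plus 3 SD, cut at about 37% in these data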;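 also: 0% = orexin A challenge wells and 100% = SB-334867-A antagonist wells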
OX1R antag-2 = blocks the human orexin 1 receptor; O43613; OX1R-expressing cells, FRET antagonist read-out; inhibition, % at 6.6 µM; hit rate 1.8% among 330,000; in the data active = inhibition mostly above about 38%, no sharp cut-off; inactive = mostly below about 40%;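 also: 0% = agonist challenge alone and 100% = reference antagonist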
GPR7 antag = human neuropeptides B/W receptor 1 antagonism; AID 1861; hit rate 1.1% among 290,000; P48145; inhibition, % at 4.4 µM; GPR7-expressing cells, fluorescence antagonist assay; in the data active = inhibition above about 16%, passing the limit was not always enough;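 also: cells stimulated with the agonist NPW; 0% = agonist with vehicle and 100% = vehicle without agonist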
CHO parental Ca = signal in parental CHO cells, OX1R antagonist counter-screen. parental CHO-K1, ATP-induced calcium, Fluo-8 fluorescence. inhibition, % at 5.6 µM. hit rate 0.63% among 330,000. AID 463079;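 active = inhibition above that plate's mean sample inhibition plus 3 SD, cut at about 26% in these data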;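 also: 0% = ATP-challenged DMSO wells and 100% = DMSO wells without ATP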
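material = parental CHO cells | also added = ATP as calcium-mobilizing challenge | dosing = single point at 5.6 µM | detection = intracellular calcium via Fluo-8 no-wash fluorescent dye | read-out = % inhibition | benchmarks = low control ATP plus DMSO, high control DMSO only | repeats = one well per compound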
TAAR1 antag = human TAAR1 antagonism | CHO RD-HGA16 TAAR1, Fluo-8 calcium fluorescence, antagonist | inhibition, % at 3 µM | hit rate 1.5% among 360,000 | AID 624466;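 active = inhibition above a per-plate cutoff, the mean inhibition of test compounds on that plate plus 3 SD, cut at about 49% in these data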;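 also: 0% = DMSO plus EC80 beta-PEA response and 100% = DMSO alone without agonist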
Target sequence (Q96RJ0 whole entry, looked up): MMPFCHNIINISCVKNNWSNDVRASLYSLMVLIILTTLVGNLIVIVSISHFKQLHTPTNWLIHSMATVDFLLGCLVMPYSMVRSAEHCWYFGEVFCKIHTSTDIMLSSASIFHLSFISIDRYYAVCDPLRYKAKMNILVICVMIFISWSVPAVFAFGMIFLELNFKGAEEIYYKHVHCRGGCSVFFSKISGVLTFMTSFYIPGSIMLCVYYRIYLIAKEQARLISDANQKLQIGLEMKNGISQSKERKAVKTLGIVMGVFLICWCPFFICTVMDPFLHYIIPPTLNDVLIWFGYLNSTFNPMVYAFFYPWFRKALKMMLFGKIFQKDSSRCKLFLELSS
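Test system: hTAAR1-expressing CHO RD-HGA16 cells, Gα16-coupled; Probe or stimulus: EC80 β-phenethylamine stimulus; Compound dosing: single nominal final test compound concentration of 3 µM; Timing: 140 s kinetic read after compound, 140 s after agonist; Signal: Fluo-8 calcium-sensitive fluorescence; Measure: % inhibition of agonist calcium response; Controls: DMSO and EC80 PEA controls.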
TAAR1 agonist = agonists of human TAAR1; CHO RD-HGA16 TAAR1, Fluo-8 calcium fluorescence; vehicle wells 0%, saturating PEA agonist 100%; AID 624467; activation, % at 3 µM; hit rate 0.99% among 360,000;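 active = activation above the mean activation of all test compounds in the run plus 3 SD, cut at about 38% in these data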
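Test system: RD-HGA16 (CHO) cells co-expressing Gα16 and hTAAR1 | Doses: Single dose, 3 µM | Schedule: 17-24 h seeding, 75 min 37 °C dye, 30 min RT | Evaluation: % activation from peak over basal fluorescence ratio, DMSO-to-PEA scaled | Technique: Kinetic Fluo-8 calcium fluorescence | Benchmarks: Low control DMSO, high control PEA (EC100)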
TAAR1 ag confirm = human TAAR1 agonism, confirmed | shares compounds with TAAR1 agonist | CHO RD-HGA16 TAAR1, Fluo-8 calcium fluorescence; scaled: DMSO 0%, maximal phenethylamine 100% | activation, % at 3 µM | hit rate 82% among 2,400 | AID 651783;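 active = activation above a cutoff set at the run's mean compound activation plus 3 SD, cut at about 39% in these data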
Ga16 nonsel ag = counter-screen for TAAR1 agonists: nonselective agonists in parental cells; activation, % at 3 µM; hit rate 50% among 2,400; CHO-Ga16 parental, Fluo-8 calcium fluorescence; normalized to maximal ATP response, DMSO zero; shares compounds with TAAR1 agonist;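 active = activation above the run cutoff, the mean activation over all tested wells plus 3 SD, cut at about 12% in these data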;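 also: 0% = DMSO wells and 100% = maximal ATP response on the peak over basal ratio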
TAAR1 desens = human TAAR1 agonist that also desensitizes the receptor | AID 651951 | CHO RD-HGA16 hTAAR1, Fluo-8 calcium, beta-PEA response inhibition | inhibition, % at 3 µM | hit rate 46% among 2,400 | shares compounds with TAAR1 agonist;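 active = inhibition above the run cutoff, the mean inhibition of all test compounds plus 3 SD, cut at about 49% in these data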;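 also: beta-PEA stimulus applied at its EC80; loss of beta-PEA calcium signal after compound pretreatment read as receptor desensitization; 0% = DMSO with beta-PEA at EC80 and 100% = DMSO alone without agonist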
Ga16 nonsel ant = nonselective Ga16 antagonism, counter-screen | shares compounds with TAAR1 agonist | CHO-Ga16 ATP-induced calcium, Fluo-8 fluorescence | inhibition, % at 3 µM | hit rate 39% among 2,400 | AID 651952;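 active = inhibition above the plate's mean compound inhibition plus 3 SD, computed per plate, cut at about 22% in these data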;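 also: 0% = EC80 ATP with DMSO and 100% = DMSO wells without ATP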
* hit, by the source's call; . = no result shown. Hits are enriched below; roughly 4.5% of the tested compounds scored in any of these assays.

SMILES | OX1R antag-1 | OX1R antag-2 | GPR7 antag | CHO parental Ca | TAAR1 antag | TAAR1 agonist | TAAR1 ag confirm | Ga16 nonsel ag | TAAR1 desens | Ga16 nonsel ant
O=[N+]([O-])c1ccc(/C=C/C2=NN(c3ccccc3)C(c3ccco3)C2)cc1 (stereo not drawn) | 80* | 15 | 12 | 69* | 75* | 80* | 128* | 198* | 90* | 95*
O=C(NCCN1CCN(c2ccccc2)CC1)Nc1ccc(Cl)cc1 | -13 | -2 | 8 | -6 | 28 | 31 | . | . | . | .
COc1ccc2ccccc2c1-c1sc(Nc2ccccc2)n[n+]1-c1ccc(F)cc1 | -10 | 15 | 6 | -11 | -12 | 64* | 52* | 25* | 46 | 37*
CC1Sc2ccc(C(=O)Nc3ncccc3O)cc2NC1=O (stereo not drawn) | -15 | 20 | . | -8 | 11 | 1 | . | . | . | .
COc1cc(C)ccc1S(=O)(=O)NC(=O)C1(C)CCN1C(=O)c1ccc(C(F)(F)F)nc1C (stereo not drawn) | . | . | . | . | -11 | 1 | . | . | . | .
O=C(Nc1ccncc1)Nc1ccc(Cl)cc1 | 13 | 4 | -4 | 14 | 50* | 65* | 91* | 17* | 84* | 21
O=C(COc1ccc(F)cc1)NNC(=O)c1cc2ccccc2oc1=O | -24 | 57 | -10 | -14 | . | . | . | 0 | . | 4
C=C(C(=O)Oc1c(C(C)(C)C)cccc1C(C)(C)C)c1ccccc1 | -23 | 1 | . | -7 | 10 | 4 | . | . | . | .
CC(=O)Nc1ccc(Nc2ncnc3c2cnn3-c2cccc(C)c2)cc1 | -29 | 21 | 10 | -12 | 28 | 29 | . | . | . | .
O=C(CC1C(=O)NCCN1CCCc1ccccc1)NCCc1ccccc1F (stereo not drawn) | -1 | 3 | 3 | -30 | 44 | 75* | 93* | 1 | 72* | 0
CCS(=O)(=O)c1ncc(CO)n1CCc1ccccc1 | -20 | -5 | -13 | -3 | -7 | 1 | . | . | . | .
CC1(c2ccc(OC(F)F)cc2)NC(=O)N(/N=C/c2c(O)ccc3ccccc23)C1=O (stereo not drawn) | 1 | 14 | -7 | 6 | 54* | 64* | 68* | 48* | 73* | 59*
CCc1cc2c(=O)[nH]c(Cc3ccc(Cl)cc3)nc2s1 | -24 | -1 | -18 | -8 | -12 | 2 | . | . | . | .
O=c1c(/C=N/N2CCOCC2)c(C(F)(F)F)[nH]n1-c1ccccc1 | -5 | 7 | -12 | -2 | -4 | 4 | . | . | . | .
c1ccc2c(c1)CCCC2C1=NCCN1 (stereo not drawn) | -3 | 0 | -5 | 1 | 92* | 91* | 93* | 0 | 97* | 11
CCCCNC(=O)C1CCCN1C(=O)NC1CCCCC1 (stereo not drawn) | -5 | 7 | -9 | 0 | -22 | 0 | . | . | . | .
COc1ccc(CCNC2=NCCS2)cc1 | -1 | 7 | 6 | -4 | 16 | 59* | 62* | 0 | 37 | 6
[O-]/[N+](=C\c1ccncc1)c1ccccc1 | -15 | 5 | -7 | 0 | 11 | 9 | . | . | . | .
Cn1c(=O)c2c(nc(N3CCc4ccccc4C3)n2Cc2ccc(Br)cc2)n(C)c1=O | -21 | 35 | -14 | -11 | -16 | 55* | 61* | 7 | 3 | 2
